APJ agonist: activates the human apelin receptor APJ. activation, % at 20 µM. P35414. AID 2520. 330,000 compounds, 0.11% hits. CHO-K1 APJ PathHunter beta-arrestin, luminescence; 0% DMSO wells, 100% apelin;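 active means activation more than six SD over the plate average, tested at 20 µM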;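 further: 0% = DMSO alone and 100% = apelin-13 at 10 nM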
Target sequence (P35414 whole entry, looked up): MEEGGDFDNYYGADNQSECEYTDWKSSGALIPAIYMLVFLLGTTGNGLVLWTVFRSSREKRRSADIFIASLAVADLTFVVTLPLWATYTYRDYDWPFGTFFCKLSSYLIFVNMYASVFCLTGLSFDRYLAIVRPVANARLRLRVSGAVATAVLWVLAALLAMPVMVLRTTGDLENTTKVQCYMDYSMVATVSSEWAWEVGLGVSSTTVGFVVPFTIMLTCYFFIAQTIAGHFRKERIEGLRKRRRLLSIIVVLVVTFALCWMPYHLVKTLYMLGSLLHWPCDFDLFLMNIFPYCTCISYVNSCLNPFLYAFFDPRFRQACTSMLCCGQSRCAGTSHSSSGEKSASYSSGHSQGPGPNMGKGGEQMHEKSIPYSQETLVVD
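Assay system – PathHunter CHO-K1 APJ (AGTRL-1) beta-arrestin reporter cells · Compound – one dose, 20 µM compound, 1% DMSO · Timing – compound 90 min 25 °C, reagent 1 h · Measured by – luminescence from split beta-galactosidase complementation, Galacton Star/Emerald II substrate · Measure – beta-arrestin recruitment to APJ as agonist activity, luminescent signal · Benchmarks – DMSO vs Apelin-13 10 nM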
DAGLB inh: blocks human DAGLB lipase activity; Q8NCG7; HEK293T DAGLB membrane lysate, EnzChek fluorogenic substrate; inhibition, % at 5.17 µM; 340,000 compounds, 0.059% hits; AID 504411; in the data active means inhibition above about 34%;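 further: 0% = enzyme with vehicle and 100% = wells lacking enzyme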
hiPSC survival: enhancers of human iPSC single-cell survival; hiPSC single-cell survival, ATPlite luminescence; 100% = ROCK inhibitor wells, 0% = DMSO; 360,000 compounds, 0.044% hits; survival enhancement, % at 20 µM; in the data active means survival enhancement above about 18%;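 further: cells exposed to compounds for 16 hours before the ATP read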
APJ antag: antagonists of human APJ apelin receptor; P35414; CHO-K1 APJ beta-arrestin complementation, luminescence; inhibition, % at 20 µM; 330,000 compounds, 0.32% hits;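 active means inhibition above about 40% at 20 µM, limit read from the data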;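 further: cells challenged with 10 nM apelin-13 agonist together with compound; plate controls were apelin-13 plus DMSO wells for no effect and DMSO wells lacking apelin-13 for full effect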
CCR6 antagonist: CCR6 (human) receptor antagonism; P51684; CHO-K1 CCR6 PathHunter beta-arrestin, luminescence, CCL20-stimulated; inhibition, % at 20 µM; 340,000 compounds, 0.49% hits; AID 493098;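 active means compounds whose inhibition of the agonist-driven luminescence signal at 20 µM reaches about 50%, limit read from the data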;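 further: cells stimulated with CCL20 at 14 nM final; plate controls were DMSO with CCL20 for no effect and DMSO without agonist for full effect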
CXCR6 inh: inhibitors of human CXCR6 receptor | inhibition, % at 20 µM | 360,000 compounds, 0.36% hits | O00574 | CHO-K1 PathHunter CXCR6 beta-arrestin, luminescence | AID 602244; in the data active means inhibition above about 34%, passing the limit was not always enough;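 further: antagonist mode with CXCL16 agonist at 10 nM final; 0% = 10 nM CXCL16 with DMSO and 100% = unstimulated wells without agonist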
Target sequence (O00574 whole entry, looked up): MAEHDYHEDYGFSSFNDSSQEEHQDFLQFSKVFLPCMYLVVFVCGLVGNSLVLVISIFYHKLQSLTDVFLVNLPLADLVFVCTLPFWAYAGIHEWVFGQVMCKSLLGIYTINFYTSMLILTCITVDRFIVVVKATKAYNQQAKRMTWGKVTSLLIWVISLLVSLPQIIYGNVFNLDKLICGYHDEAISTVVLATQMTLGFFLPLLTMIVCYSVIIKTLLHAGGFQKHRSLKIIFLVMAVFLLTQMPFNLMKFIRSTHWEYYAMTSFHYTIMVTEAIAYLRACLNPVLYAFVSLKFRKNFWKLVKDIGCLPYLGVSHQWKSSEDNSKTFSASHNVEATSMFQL
CXCR6 confirm: CXCR6 antagonism confirmation, single concentration; shares compounds with CXCR6 inh; 700 compounds, 65% hits; inhibition, % at 20 µM; CHO-K1 CXCR6 PathHunter beta-arrestin, luminescence;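 active means mean inhibition over four retests above 40%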;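 further: receptor stimulated with 10 nM CXCL16 agonist; beta-galactosidase fragment complementation upon beta-arrestin recruitment to receptor; plate controls were CXCL16 plus DMSO for no effect and DMSO without CXCL16 for full effect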
Numbers without * were called inactive; x = no result given. The list is not random: actives were taken first. Their share in the collection is about 0.86%.

SMILES | APJ agonist | DAGLB inh | hiPSC survival | APJ antag | CCR6 antagonist | CXCR6 inh | CXCR6 confirm
Cc1nnc(Sc2cc(NCCO)c([N+](=O)[O-])c3nonc23)s1 | x | -1.7 | -0.2 | x | 68.4* | 71.2* | 75.5*
COc1cc(/C=C/C(=O)c2ccc(C)c([N+](=O)[O-])c2)cc(OC)c1O | -6.1 | -0.8 | -2.3 | 37.9 | 68.5* | 42.7* | 54.9*
CCCn1cc(CN2CCC(n3nccc3NC(=O)c3ccc4c(c3)OCO4)CC2)c(C)n1 | -5.0 | 1.2 | 0.4 | -31.6 | -1.0 | 2.9 | x
O=C(Nc1nccs1)c1sc2cc(Cl)ccc2c1Cl | -5.8 | -1.1 | -0.2 | 31.0 | 72.8* | 66.8* | 75.7*
O=C(CSc1ccccn1)Nc1ccc(NC(=O)CSc2ccccn2)cc1 | -0.1 | -3.0 | -1.9 | -9.0 | 9.8 | 87.4* | 9.8
CCC(=O)NC(c1ccc(OC)c(OC)c1)c1cc(Cl)c2cccnc2c1O (stereo not drawn) | x | 9.8 | -0.5 | x | 6.5 | 1.3 | x
Cc1ccc2c(c1)C1CN(C)CCC1N2C(=S)NC(=O)c1ccc(Br)cc1 (stereo not drawn) | -5.4 | -2.6 | -1.2 | 33.3 | 56.4* | 44.0* | 66.6*
O=[N+]([O-])c1cc2oc3c(c2c(C=NCc2ccccc2)c1O)CCCC3 | 3.1 | 28.6 | -0.9 | -16.3 | 46.3 | 43.8* | 59.4*
Cc1cc(C)cc(NC(=O)COC(=O)CN=C2NS(=O)(=O)c3ccccc32)c1 | -0.3 | 0.9 | -0.5 | 9.2 | -11.7 | 3.9 | x
COC(=O)[C@@H](NC(=O)N1CCN(c2cccc(C(F)(F)F)c2)CC1)C(C)C | -3.1 | -2.5 | 8.4 | 16.3 | 1.4 | 13.9 | x
CCC(C)[C@H](NC(=O)N1CCN(c2cccc(C(F)(F)F)c2)CC1)C(=O)OC (stereo partly drawn) | -1.2 | -2.9 | -0.4 | 25.0 | 7.4 | 50.9* | 10.4
CCCCOc1ccc2ccccc2c1C=O | -1.7 | -20.4 | -2.5 | 3.2 | 13.0 | -5.4 | x
COc1cc(/C=C/C=C2/CC/C(=C/C=C/c3ccc(O)c(OC)c3)C2=O)ccc1O | x | -2.6 | 0.7 | x | 42.4 | 11.6 | x
CCCC(=O)OCCNc1cc(Sc2nccn2C)c2nonc2c1[N+](=O)[O-] | x | -2.2 | -0.7 | x | 98.6* | 99.9* | 105.2*
CCCC(=O)OCCNc1cc(SCc2ccco2)c2nonc2c1[N+](=O)[O-] | 4.6 | 5.8 | 3.0 | -22.9 | 67.4* | 38.2* | 52.7*
O=C(CN1CCCCC1)NNC(=O)c1cccc(Br)c1 | -1.3 | 0.2 | 0.0 | 5.0 | 16.5 | 6.6 | x
COc1cc(S(=O)(=O)NC2CC(C)(C)NC(C)(C)C2)c(OC)cc1Cl | -3.5 | -0.2 | -0.6 | 4.0 | -4.4 | -0.2 | x
O=C1C=CC2C3C(=O)N(c4ccccc4)C(=O)C3C1N2Cc1ccccc1 (stereo not drawn) | x | 3.0 | -4.1 | x | 58.8* | 51.3* | 45.0*
CCC(=O)Nc1ccc(C(=O)OCC(=O)c2ccc(C)c([N+](=O)[O-])c2)cc1 | -1.7 | -1.7 | 1.6 | 5.6 | 3.6 | 1.9 | x
COc1ccc(C(=O)N/N=C/c2cccc3cccnc23)cc1 | -3.7 | 3.3 | 0.0 | 11.8 | 23.0 | 52.0* | 60.5*
O=C(Nc1ccccc1SC(=O)c1ccccc1)c1ccccc1 | x | -1.8 | -1.5 | x | x | -12.3 | x
Fc1ccc(CNC(=S)Nc2ccccc2Cl)cc1 | -0.9 | -0.7 | -2.2 | -3.8 | -6.9 | 47.1* | 8.9
O=[N+]([O-])c1ccc(N/N=C/c2sc(N3CCOCC3)nc2-c2ccccc2)c(S(=O)(=O)Nc2ccccc2Cl)c1 | x | 4.5 | -1.6 | x | 58.2* | 54.4* | 59.7*
Cn1c(=O)c2c(ncn2CC(O)CNc2ccc(F)cc2)n(C)c1=O (stereo not drawn) | 0.2 | 0.8 | -0.4 | -22.2 | 1.8 | 4.1 | x
Cc1ccc(NC(=S)NNC(=O)Nc2ccccc2)cc1 | -6.4 | -2.2 | -1.7 | 43.5* | x | 53.2* | 38.3
SMILES | APJ agonist | DAGLB inh | hiPSC survival | APJ antag | CCR6 antagonist | CXCR6 inh | CXCR6 confirm
CCCCNC(=S)N/N=C1\C(=O)c2cccc3cccc1c23 | -6.2 | 0.7 | -3.5 | 15.2 | 12.3 | 12.1 | x
COc1cccc2cc(C(=O)Nc3ccc(F)cc3)c(=Nc3ccc(C(=O)O)cc3)oc12 | -1.2 | -2.2 | -0.5 | 6.9 | 80.5* | 48.9* | 7.7
Cc1cccc(C)c1NC(=O)COC(=O)c1ccccc1[N+](=O)[O-] | -1.3 | 1.1 | 0.6 | 9.7 | -5.0 | -6.0 | x
O=C(O)c1ccc(/C=C2\SC(=S)N(NC(=O)c3ccccc3)C2=O)cc1 | -4.4 | -1.4 | 0.5 | 20.6 | 16.9 | 2.9 | x
CC(C)NC(=S)N/N=C1\CCCCc2ccccc21 | -3.1 | -7.3 | -1.7 | 8.2 | 29.6 | 19.2 | x
NC(=S)N/N=C/c1ncc(C(F)(F)F)cc1Cl | -6.7 | x | 0.4 | 58.1* | 74.3* | 60.7* | 89.9*
CN1CCN(S(=O)(=O)c2ccc(NC(=O)Cc3ccc([N+](=O)[O-])cc3)cc2)CC1 | 3.2 | 1.4 | -0.3 | -11.2 | -6.7 | -1.5 | x
CCOc1cc(CNCCO)c(Cl)cc1OCC(=O)NCCc1ccccc1 | -1.1 | -0.2 | 5.2 | -7.5 | -5.9 | 70.8* | 12.9
Nc1nc(N)c2cc([N+](=O)[O-])ccc2n1 | x | -0.8 | 2.0 | x | -0.8 | 0.6 | x
Cn1cnc([N+](=O)[O-])c1S(=O)(=O)Oc1ccccc1 | x | -3.6 | -4.1 | x | 49.4 | 42.1* | 59.7*
Cc1nn(C)c(C)c1C(C)NC(=O)c1cc(COc2ccc(F)c(F)c2)on1 (stereo not drawn) | -2.8 | 1.0 | 0.4 | 8.3 | 5.7 | -0.8 | x
C/C(=N\NC(=O)c1cc(-c2cccs2)nc2ccccc12)c1ccccn1 | -8.0 | 2.7 | -3.0 | 39.2 | 29.3 | 44.7* | 44.0*
Cc1n[nH]c(=S)n(NC(=O)CC(=O)Nn2c(=S)[nH]nc(C)c2=O)c1=O | -2.5 | -1.3 | -0.1 | 9.8 | x | 103.1* | 115.0*
CCOc1ccccc1C(=O)N/N=C/c1cccc2cccnc12 | 4.8 | -4.6 | -1.3 | -13.4 | -13.2 | -5.4 | x
O=C(COc1ccc(Cl)cc1)OCC(=O)N1CCOCC1 | -1.2 | 2.1 | -1.8 | -4.6 | 0.3 | -2.1 | x
COC(=O)c1ccc(CSc2nc3sc4c(c3c(=O)n2C)CCCC4)o1 | 1.8 | -2.4 | 0.7 | -11.4 | 14.4 | 4.1 | x
O=C(CN(Cc1ccco1)C(=O)CCC(=O)Nc1ccccn1)NCc1ccccc1 | -5.9 | 1.4 | -0.8 | 25.4 | 10.2 | 9.8 | x
O=S1(=O)CCOCCCN1Cc1ccccc1Br | 1.6 | 1.1 | 8.1 | 7.9 | 6.8 | 0.0 | x
CC(Oc1cccc(Cl)c1)C(=O)Nc1nc(-c2ccccn2)cs1 (stereo not drawn) | -11.0 | -7.3 | 0.4 | 29.6 | 87.5* | 70.1* | 78.3*
O=C(COc1ccc(F)cc1Cl)Nc1nc(-c2ccccn2)cs1 | -3.0 | -9.6 | 4.3 | 7.9 | x | 46.3* | 37.8
